Compound activity deposited in PubChem BioAssay by several laboratories.
rCAG binder = r(CAG) repeat RNA binding; TO-PRO-1 dye displacement fluorescence; inhibition, % at 3 µM; actives 1.3% (n = 370,000); AID 651821;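 active = inhibition above the plate cutoff, the mean of all test compounds on that plate plus 3 SD, cut at about 35% in these data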;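 note: 0% = DMSO alone and 100% = 100 µM mitoxantrone as full dye displacement; higher means more dye released from RNA so lower well fluorescence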
V-ATPase pHluor = yeast V-ATPase proton transport regulation by pHLuorin; S. cerevisiae, pHLuorin cytosolic pH fluorescence; response, % at 10 µM; actives 0.37% (n = 350,000); in the data active = response mostly above about 7.3%, no sharp cut-off; inactive = mostly below about 5.4%; note: actives read high
B2AR ag = activates human beta-2 adrenergic receptor causing internalization; P07550; Am2.2-beta2AR cells, FAP receptor internalization, flow cytometry; response, % (concentration not given with the values); actives 0.43% (n = 340,000); AID 504454;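 active = response above a set limit, near 3 SD of response in nonfluorescent compounds, cut at about 42% in these data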
Target sequence (P07550 whole entry, looked up): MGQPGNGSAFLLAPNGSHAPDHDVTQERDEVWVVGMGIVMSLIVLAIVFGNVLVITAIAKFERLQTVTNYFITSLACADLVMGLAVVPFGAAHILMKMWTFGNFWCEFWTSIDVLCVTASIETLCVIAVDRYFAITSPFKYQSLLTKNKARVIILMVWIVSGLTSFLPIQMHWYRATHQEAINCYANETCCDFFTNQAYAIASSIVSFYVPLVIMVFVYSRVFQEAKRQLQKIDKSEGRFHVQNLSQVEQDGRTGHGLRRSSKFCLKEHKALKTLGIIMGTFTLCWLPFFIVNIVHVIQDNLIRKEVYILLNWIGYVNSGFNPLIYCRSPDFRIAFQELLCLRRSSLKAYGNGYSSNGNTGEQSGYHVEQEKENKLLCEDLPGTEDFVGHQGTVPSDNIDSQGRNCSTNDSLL
T cell HTS = T cell immune modulators affecting CD8 T cell-vesicle binding. 2C CD8+ T cell-vesicle binding, flow cytometry; active compounds read low. response (vesicle binding), % at 7 µM. actives 0.068% (n = 330,000);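 active = response, share of CD8 T cells binding vesicles, and their 90th percentile fluorescence all below set limits, cut at about 80% in these data, passing the limit was not always enough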;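 note: values below 100% mean blocked vesicle binding to the CD8+ T cells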
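Incubation: binding step 1.5 h, 37 °C, antibody labelling 20 min, ice; system: murine 2C transgenic CD8+ T lymphocytes; technique: cytometric PE anti-B7-1 and Alexa647 anti-CD8 signals after 1% paraformaldehyde fixation; also added: QL9-charged Drosophila Ld/ICAM-1/B7-1 vesicles; control set: naked versus QL9-loaded vesicles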
MPTP block = blocks calcium-induced mitochondrial swelling | isolated mouse mitochondria, Ca2+ swelling absorbance, 30 min | inhibition, % at 10 µM | actives 1.4% (n = 360,000) | AID 602449;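 active = inhibition of 50% or more, scaled per plate between neutral and stimulator controls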;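 note: 0% = DMSO wells given calcium and 100% = 1 mM EGTA wells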
Granule exo inh = lytic granule exocytosis inhibition; TALL-104 LAMP-1 surface exposure, flow cytometry; cells stimulated with thapsigargin and PMA; AID 651702; actives 0.66% (n = 360,000); inhibition, % at 10 µM;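 active = inhibition above about 55%, limit read from the data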
MPTP counter = mitochondrial membrane potential, counter-screen; shares compounds with MPTP block; isolated mitochondria, Rhodamine 123 fluorescence; inhibition, % at 10 µM; actives 78% (n = 5,000); AID 624504; in the data active = inhibition above about 22%;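 note: 0% = DMSO vehicle and 100% = positive control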
MPTP abs DR = dose response confirmation of mitochondrial permeability transition pore inhibitors. shares compounds with MPTP block. isolated mitochondria swelling, absorbance. IC50, µM. actives 58% (n = 780). AID 651561; in the data active = IC50 below about 20 µM
MPTP counter DR = active in counter-screen for permeability transition pore inhibitors; IC50, µM; shares compounds with MPTP block; AID 651564; isolated mitochondria counterscreen, fluorescence read-out; actives 49% (n = 780); in the data active = IC50 below about 80 µM
* = called active by the depositor; i = inactive; nt = no result given. Rows were chosen to be rich in hits. Some 3.8% of all compounds tested hit in one or more screens of this group.

SMILES	rCAG binder	V-ATPase pHluor	B2AR ag	T cell HTS	MPTP block	Granule exo inh	MPTP counter	others
CC(C)(C)C(=O)NC(=S)NNC(=O)c1sc2ccccc2c1Cl	nt	-1	8	123	61*	23	21*
COc1ccccc1CNc1nc(NCCOc2ccccc2Cl)c2sccc2n1	3	nt	nt	nt	50*	3	92*
CC(=O)c1c(C)[nH]c(C(=O)CSc2ccc(F)cc2)c1C	1	1	10	109	90*	-3	84*
CN(c1ccccc1)S(=O)(=O)c1cccc(NC(=O)c2ccc(Cl)c([N+](=O)[O-])c2)c1	9	0	19	387	95*	-1	84*
CC(C)(C)c1ccc(C(=O)N/N=C/c2cccc(Cl)c2)cc1	7	-1	11	420	81*	0	84*
Cc1cccc(-c2noc(CNC(=O)Nc3ccc(F)cc3)n2)c1	5	0	-6	188	59*	0	71*
CC(=O)c1ccc(NC(=O)c2ccc3nc(-c4ccco4)c(-c4ccco4)nc3c2)cc1	nt	-2	9	295	1	2	nt
C=CCN1C(=O)[C@@H](CC(=O)NCc2cccc3ccccc23)[C@]2(C(=O)OCC)CCCCC/C=C/12	3	nt	nt	nt	nt	nt	nt
N#CC(C#N)=C1C=C2C=C(N3CCOCC3)CCC2CC1 (configuration not stated)	-357	16	nt	nt	0	5	nt
Cc1ccccc1Cn1cc(COC(=O)N(C)Cc2ccccc2)nn1	1	nt	nt	nt	nt	nt	nt
Cc1ccccc1Nc1nc(N)nc(COC(=O)c2ccco2)n1	2	-7	-7	346	0	3	nt
COCC1CCCN(C(=O)c2cc(COc3ccc4ncccc4c3)on2)C1 (configuration not stated)	-9	2	0	162	95*	33	97*
CCN=C1NC(CCc2ccccc2)C(C(=O)OC)=C(C)N1Cc1ccccc1C(F)(F)F (configuration not stated)	5	nt	nt	nt	nt	nt	nt
CC(C)[C@H](NC(=O)CC1CCCC1)C(=O)N1CCC[C@H]1C(=O)NCc1ccccc1	1	nt	nt	nt	nt	nt	nt
COc1ccc(S(=O)(=O)Nc2nc3ccccc3s2)cc1	21	-1	-7	294	1	-1	nt
CCOC(=O)[C@@]12CN(C(=O)OC(C)(C)C)CC=C1N(Cc1ccc(OC)cc1)C(=O)[C@H]2CC(=O)NCc1cccc(C(F)(F)F)c1	5	nt	nt	nt	nt	nt	nt
COc1ccc(NC(=S)Nc2cccc(C(F)(F)F)c2)c(C)c1	1	1	5	i	78*	-1	104*
O=C(NC1CCCCN(Cc2cccc(Cl)c2)C1=O)c1cccc2nsnc12 (configuration not stated)	-1	nt	nt	nt	nt	nt	nt
COc1ccc(OCc2nn3c(-c4ccccc4)nnc3s2)cc1	1	nt	nt	nt	nt	nt	nt
COc1ccccc1C(=O)NCCn1ccc2ccccc21	5	2	6	276	-5	-14	nt
COC(=O)c1ccc(NC(=S)NC2CCc3ccccc32)cc1 (configuration not stated)	6	-4	-11	201	80*	1	81*
COc1cc(C2SCCS2)cc(Br)c1Oc1ncccc1[N+](=O)[O-]	4	-1	-2	292	58*	6	33*
COC(=O)C1CN(Cc2ccccc2)CCS(=O)(=O)N1Cc1cccc(Cl)c1 (configuration not stated)	-1	nt	nt	nt	nt	nt	nt
CCNC(=O)Nc1ccc2c(c1)C(=O)N(C)[C@H]1CC[C@H](CC(=O)N[C@H](C)c3ccccc3)O[C@@H]1CO2	0	nt	nt	nt	nt	nt	nt
Cn1c(=O)c2c(nc(NCCOc3ccc(C(C)(C)C)cc3)n2C)n(C)c1=O	-1	-2	-2	i	101*	2	6	MPTP abs DR=2.3*;MPTP counter DR=36*
SMILES	rCAG binder	V-ATPase pHluor	B2AR ag	T cell HTS	MPTP block	Granule exo inh	MPTP counter	others
CC(=O)c1cccc(NC(=O)Nc2cnn(Cc3ccc(Cl)cc3Cl)c2)c1	9	-1	-6	846	73*	-1	71*
CN(C)CCCN(C(=O)c1ccc(S(=O)(=O)N2CCCCCC2)cc1)c1nc2c(F)cc(F)cc2s1	-3	2	21	610	88*	9	-12	MPTP abs DR=4.3*;MPTP counter DR=>80
Nc1nonc1-c1nc2ccccc2n1CC(=O)O	-2	-2	-4	nt	0	-3	nt
CCCCCN1CCCCC(NC(=O)c2ccccc2OC)C1=O (configuration not stated)	-4	nt	nt	nt	nt	nt	nt
CCC(=O)Nc1nc(-c2ccccc2)ns1	4	1	0	i	14	0	nt
COc1cc(C(=O)Nc2ccc(Cl)c(C(F)(F)F)c2)cc(OC)c1OC	2	4	13	340	81*	4	77*
CCCOC(=O)c1ccc(OCC(O)Cn2c(C)nc3ccccc32)cc1 (configuration not stated)	1	1	2	nt	53*	-2	103*
COc1cccc(-c2coc3c(C)c4oc(=O)c(CC(=O)O)c(C)c4cc23)c1	11	-2	4	706	0	18	nt
Cc1onc(-c2ccccc2)c1CNC(=O)Nc1cccc(Cl)c1	1	5	0	424	78*	0	85*
OC(COCC(F)(F)C(F)(F)C(F)(F)C(F)F)Cn1c2ccc(Cl)cc2c2cc(Cl)ccc21 (configuration not stated)	nt	-3	18	230	80*	0	52*
N#Cc1cccc(C#N)c1Oc1ccc(S(=O)(=O)Nc2ccc(Cl)cc2)cc1	8	-6	5	304	77*	8	45*
COc1cccc(NC(=S)Nc2ccc(Br)cc2Cl)c1	2	0	25	534	56*	-2	69*
S=c1[nH]nc(-c2ccncc2)n1/N=C/C=C/c1ccco1	15	-3	-7	482	1	0	nt
CCCC[C@H]1C2CC(OC(=O)Nc3ccccc3C(F)(F)F)C(C2)[C@H]2CCCCN21 (some centres not stated)	2	nt	nt	nt	nt	nt	nt
CCOC(=O)c1c(NC(=O)C2c3ccccc3Oc3ccccc32)sc(C(C)=O)c1C	7	-2	15	494	85*	2	-5	MPTP abs DR=i;MPTP counter DR=8.6*
Cc1ccccc1CS(=O)(=O)Cc1ccc(C(=O)Nc2ccc(F)cc2)o1	10	nt	nt	nt	nt	nt	nt
CCOC(=O)c1c(C)[nH]c(C(=O)N/N=C\c2ccccc2O)c1C	4	-3	-5	377	69*	-5	66*
CCC[C@H](/C=C/C(=O)OC(C)(C)C)Sc1ccc(OC)cc1	4	nt	nt	nt	nt	nt	nt
CCCCc1ccc(S(=O)(=O)NNC(=S)NCc2ccco2)cc1	6	3	-1	271	83*	2	65*
